From ChEMBL document CHEMBL1641375, “Antitumor agents 279. Structure-activity relationship and in vivo studies of novel 2-(furan-2-yl)naphthalen-1-ol (FNO) analogs as potent and selective anti-breast cancer agents” (2011)
Converted amounts (≈) assume the structure as drawn.

Key:
KB = experiment: Cytotoxicity against human KB cells after 72 hrs by MTT assay; type: functional; details: read-out: ED50 (the source's name)
Procedure, shortened: (§1)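 Focused human tumour panel: A549 (non-small cell lung), DU145 (prostate), KB (nasopharyngeal), KB-VIN (MDR KB subline selected with vincristine), MDA-MB-231 (ER-negative basal-like breast), SK-BR-3 (ER-negative, HER2-overexpressing luminal-like breast), ZR-75-1 (ER-positive, HER2-overexpressing luminal-like breast). Run by previously published methods.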

[1] = Cytotoxicity against human KBVIN cells after 72 hrs by MTT assay; type: functional; details: read-out: ED50 (the source's name); procedure, shortened: as §1
A549 [2] = experiment: Cytotoxicity against human A549 cells after 72 hrs by MTT assay; type: functional; details: A549, 72 h, read-out: ED50 (the source's name); procedure, shortened: as §1
DU-145 = experiment: Cytotoxicity against human DU145 cells after 72 hrs by MTT assay; type: functional; details: DU-145, 72 h, read-out: ED50 (the source's name); procedure, shortened: as §1
SK-BR-3 [3] = experiment: Cytotoxicity against human SKBR3 cells after 72 hrs by MTT assay; type: functional; details: SK-BR-3, 72 h, read-out: ED50 (the source's name); procedure, shortened: as §1
ZR-75-1 [4] = experiment: Cytotoxicity against human ZR-75-1 cells after 72 hrs by MTT assay; type: functional; details: ZR-75-1, 72 h, read-out: ED50 (the source's name); procedure, shortened: as §1
MDA-MB-231 [5] = experiment: Cytotoxicity against human MDA-MB-231 cells after 72 hrs by MTT assay; type: functional; details: MDA-MB-231, 72 h, read-out: ED50 (the source's name); procedure, shortened: as §1
SK-BR-3 [6] = experiment: Selectivity ratio, ED50 for human KB cells to ED50 for human SKBR3 cells; type: functional
SK-BR-3 [7] = experiment: Selectivity ratio, ED50 for human KBVIN cells to ED50 for human SKBR3 cells; type: functional
A549 [8] = experiment: Selectivity ratio, ED50 for human A549 cells to ED50 for human SKBR3 cells; type: functional
SK-BR-3 [9] = experiment: Selectivity ratio, ED50 for human DU145 cells to ED50 for human SKBR3 cells; type: functional
ZR-75-1 [10] = experiment: Selectivity ratio, ED50 for human ZR-75-1 cells to ED50 for human SKBR3 cells; type: functional
MDA-MB-231 [11] = experiment: Selectivity ratio, ED50 for human MDA-MB-231 cells to ED50 for human SKBR3 cells; type: functional
[12] = Inhibition of mammary epithelial cells proliferation in Brca1/p53-deficient C57BL/6 and 129/Sv mouse assessed as reduction of mammary gland branching point at 0.1 mg, po qd for 11 days relative to control; type: functional, Epithelial cell; details: in the assay text read “ip qd” for “po qd”
Procedure, shortened: (§2)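 Three-month-old Brca1/p53-deficient or wild-type mice (C57BL/6 × 129/Sv background) received 0.1 mg i.p. daily for 11 days in DMSO/40% PEG/0.9% NaCl, or vehicle alone. Mammary gland whole mounts were fixed in Carnoy's fixative for 3 h and stained with Carmine alum overnight. Branching points were counted in three random areas totalling about 2 mm2.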

Epithelial cell = experiment: Inhibition of wild type mammary epithelial cells proliferation in wild type C57BL/6 and 129/Sv mouse assessed as reduction of mammary gland branching point at 0.1 mg, po qd for 11 days relative to control; type: functional; details: in the assay text read “ip qd” for “po qd”; procedure, shortened: as §2
[13] = Inhibition of mammary epithelial cells proliferation in Brca1/p53-deficient C57BL/6 and 129/Sv mouse assessed as reduction of BrdU positive cells at 0.1 mg, po qd for 11 days relative to control in presence of bromodeoxyuridine treated orally with drinking water last 3 days of treatment; type: functional, Epithelial cell; details: in the assay text read “ip qd” for “po qd”
Procedure, shortened: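 Three-month-old Brca1f11/f11p53f5&6/f5&6Crec or wild-type mice (mixed C57BL/6 and 129/Sv background) dosed 0.1 mg i.p. daily for 11 days. Dosing solution was 10 µL of a 10 mg/mL DMSO stock with 30 µL 40% PEG and 60 µL 0.9% NaCl; vehicle lacked compound. BrdU given in drinking water over the last 3 days. Glands fixed in 4% paraformaldehyde, paraffin-sectioned, citrate pH 6.0 antigen retrieval, anti-BrdU 1:1000. BrdU-positive cells per duct counted over ≥15 ducts/animal, ≥3 mice/genotype.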

Row | Structure (SMILES) | EC50 (KB) [µg/mL] | EC50 [1] [µg/mL] | EC50 (A549 [2]) [µg/mL] | EC50 (DU-145) [µg/mL] | EC50 (SK-BR-3 [3]) [µg/mL] | EC50 (ZR-75-1 [4]) [µg/mL] | EC50 (MDA-MB-231 [5]) [µg/mL] | Ratio ED50 (SK-BR-3 [6]) | Ratio ED50 (SK-BR-3 [7]) | Ratio ED50 (A549 [8]) | Ratio ED50 (SK-BR-3 [9]) | Ratio ED50 (ZR-75-1 [10]) | Ratio ED50 (MDA-MB-231 [11]) | inhibition (INH) [12] [%] | inhibition (INH) (Epithelial cell) [%] | inhibition (INH) [13] [%]
1 | CCc1cccc2c(OC)c(-c3occ(C)c3COC)ccc12 | > 10 | 8.8 (≈ 28.4 µM) | > 10 | > 10 | > 10 | 9.7 (≈ 31.3 µM) |  |  |  |  |  |  |  |  |  | 
2 | CCc1cccc2c(OC)c(-c3occ(C)c3C(=O)On3nnc4ccccc43)ccc12 | > 10 | > 10 | > 10 | > 10 | > 10 | > 10 | > 10 |  |  |  |  |  |  |  |  | 
3 | CCc1cccc2c(OC)c(-c3occ(C)c3CO)ccc12 | 7.1 (≈ 24 µM) | 6.6 (≈ 22.3 µM) | 9.6 (≈ 32.4 µM) | 7.2 (≈ 24.3 µM) | 0.73 (≈ 2.46 µM) | > 10 | > 10 | 9 | 9 | 13.2 | 9 | > 13.7 | > 13.7 |  |  | 
4 | CCOc1c(-c2occ(C)c2C(=O)O)ccc2c(CC)cccc12 | > 10 | > 10 | > 10 | > 10 | > 10 | > 10 | > 10 |  |  |  |  |  |  |  |  | 
5 | CCOc1c(-c2occ(C)c2COC)ccc2c(CC)cccc12 | > 10 | 5.9 (≈ 18.2 µM) | > 10 | > 10 | > 10 | > 10 | 4.9 (≈ 15.1 µM) |  |  |  |  |  |  |  |  | 
6 | CCOC(=O)c1c(C)coc1-c1ccc2c(CC)cccc2c1OC | 2.2 (≈ 6.5 µM) | 1.8 (≈ 5.32 µM) | 3.8 (≈ 11.2 µM) | 2.2 (≈ 6.5 µM) | 2.5 (≈ 7.39 µM) | 3.9 (≈ 11.5 µM) | 4.3 (≈ 12.7 µM) |  |  |  |  |  |  |  |  | 
7 | CCOc1c(-c2occ(C)c2CO)ccc2c(CC)cccc12 | > 10 | 6.4 (≈ 20.6 µM) | > 10 | > 10 | 8.8 (≈ 28.4 µM) | 1.4 (≈ 4.51 µM) | 1.7 (≈ 5.48 µM) |  |  |  |  |  |  |  |  | 
8 | CCc1cccc2c(OC(C)=O)c(-c3occ(C)c3COC(C)=O)ccc12 | > 10 | > 10 | > 10 | > 10 | > 10 | > 10 | > 10 |  |  |  |  |  |  |  |  | 
9 | CCOc1c(-c2occ(C)c2COC(C)=O)ccc2c(CC)cccc12 | > 10 | 5.8 (≈ 16.5 µM) | > 10 | > 10 | > 10 | 4.9 (≈ 13.9 µM) | > 10 |  |  |  |  |  |  |  |  | 
10 | CCCOC(=O)c1c(C)coc1-c1ccc2c(CC)cccc2c1OC | > 10 | > 10 | > 10 | > 10 | > 10 | > 10 | > 10 |  |  |  |  |  |  |  |  | 
11 | CCc1cccc2c(OC)c(-c3occ(C)c3COC(=O)CCN(CC)CC)ccc12 | > 10 | > 10 | > 10 | > 10 | > 10 | 1.7 (≈ 4.01 µM) | 0.85 (≈ 2.01 µM) |  |  |  |  |  |  |  |  | 
12 | CCOCc1c(C)coc1-c1ccc2c(CC)cccc2c1OC | > 10 | > 10 | > 10 | > 10 | > 10 | 9.1 (≈ 28.1 µM) |  |  |  |  |  |  |  |  |  | 
13 | CCOc1c(-c2occ(C)c2C(=O)OC)ccc2c(CC)cccc12 | 1.8 (≈ 5.32 µM) | 1.7 (≈ 5.02 µM) | 2.4 (≈ 7.09 µM) | 1.9 (≈ 5.61 µM) | 1.9 (≈ 5.61 µM) | 1.2 (≈ 3.55 µM) | 1.1 (≈ 3.25 µM) |  |  |  |  |  |  |  |  | 
14 | CCc1cccc2c(OC)c(-c3occ(C)c3C(=O)OC)ccc12 | 1.7 (≈ 5.24 µM) | 1.3 (≈ 4.01 µM) | 1.5 (≈ 4.62 µM) | 2.2 (≈ 6.78 µM) | 1.2 (≈ 3.7 µM) | 1.3 (≈ 4.01 µM) | 2.3 (≈ 7.09 µM) |  |  |  |  |  |  |  |  | 
15 | CCc1cccc2c(OC)c(-c3occ(C)c3C(=O)NC)ccc12 | > 10 | > 10 | > 10 | > 10 | > 10 | > 10 | > 10 |  |  |  |  |  |  |  |  | 
16 | CCc1cccc2c(OC)c(-c3occ(C)c3C(=S)OC)ccc12 | 4.3 (≈ 12.6 µM) | 5.1 (≈ 15 µM) | 6.2 (≈ 18.2 µM) | 5.7 (≈ 16.7 µM) | 6.3 (≈ 18.5 µM) | 5.8 (≈ 17 µM) | 7.1 (≈ 20.9 µM) |  |  |  |  |  |  |  |  | 
17 | CCc1cccc2c(O)c(-c3occ(C)c3C(=O)O)ccc12 | 9.1 (≈ 30.7 µM) | 7 (≈ 23.6 µM) |  | 8.7 (≈ 29.4 µM) | 1 (≈ 3.37 µM) | 0.3 (≈ 1.01 µM) |  |  |  |  |  |  |  | 70 | 29 | 83
18 | CCc1cccc2c(OC)c(-c3occ(C)c3COC(C)=O)ccc12 | > 10 | > 10 | > 10 | > 10 | > 10 | 3.5 (≈ 10.3 µM) |  |  |  |  |  |  |  |  |  | 
19 | CCc1cccc2c(OC)c(-c3occ(C)c3COCC(F)(F)F)ccc12 | 6.6 (≈ 17.4 µM) | 6 (≈ 15.9 µM) | > 10 | 5.7 (≈ 15.1 µM) | 5.3 (≈ 14 µM) | 5.3 (≈ 14 µM) |  |  |  |  |  |  |  |  |  | 
20 | CCc1cccc2c(OC)c(-c3occ(C)c3CBr)ccc12 | > 10 | > 10 | > 10 | > 10 | > 10 | 4.6 (≈ 12.8 µM) |  |  |  |  |  |  |  |  |  | 
